SMILES strings stand for the structures.

For experiment [1], the target named is Serine/threonine-protein kinase 32B (Homo sapiens) (UniProt Q9NY57). Put plainly: Inhibition of YANK2 assessed as residual activity at 10 uM relative to control.
Experiment [2] has as its target Serine/threonine-protein kinase TBK1 (Homo sapiens) (UniProt Q9UHD2). Kind of experiment: Inhibition of TBK1 assessed as residual activity at 10 uM relative to control.
Experiment [3] deals with Casein kinase I isoform gamma-3 (Homo sapiens) (UniProt Q9Y6M4). Put plainly: Inhibition of CSNK1G3 assessed as residual activity at 10 uM relative to control. A digest of the protocol:
(§1)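 Competition kinase-binding assay (KINOMEscan) across a non-redundant panel of 329 kinases beyond the radiometric panel; residual binding expressed relative to control.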

Experiment [4] deals with Casein kinase I isoform alpha (Homo sapiens) (UniProt P48729). Kind of experiment: Inhibition of CSNK1A1 assessed as residual activity at 10 uM relative to control. The gist of the method:
as §1

The target of experiment [5] is Dual specificity protein kinase CLK3 (Homo sapiens) (UniProt P49761). Kind of experiment: Inhibition of CLK3 assessed as residual activity at 10 uM relative to control. The gist of the method:
as §1

Experiment [6] concerns the target MAP kinase-activated protein kinase 5 (Homo sapiens) (UniProt Q8IW41). Put plainly: Inhibition of PRAK assessed as residual activity at 1 uM.
The target in experiment [7] is SRSF protein kinase 1 (Homo sapiens) (UniProt Q96SB4). Put plainly: Inhibition of SRPK1 assessed as residual activity at 10 uM relative to control.
Experiment [8] has as its target Serine/threonine-protein kinase SIK2 (Homo sapiens) (UniProt Q9H0K1). Kind of experiment: Inhibition of SIK2 assessed as residual activity at 10 uM relative to control.
The target of experiment [9] is Serine/threonine-protein kinase 3 (Homo sapiens) (UniProt Q13188). Kind of experiment: Inhibition of MST2 assessed as residual activity at 1 uM.
Experiment [10] deals with MAP kinase-activated protein kinase 2 (Homo sapiens) (UniProt P49137). Kind of experiment: Inhibition of MAPKAPK2 assessed as residual activity at 10 uM relative to control.
The target of experiment [11] is Mitogen-activated protein kinase kinase kinase kinase 3 (Homo sapiens) (UniProt Q8IVH8). Kind of experiment: Inhibition of MAP4K3 assessed as residual activity at 10 uM relative to control.
Experiment [12] concerns the target Leukocyte tyrosine kinase receptor (Homo sapiens) (UniProt P29376). Put plainly: Inhibition of LTK assessed as residual activity at 10 uM relative to control.
Experiment [13] addresses Tyrosine-protein kinase BTK (Homo sapiens) (UniProt Q06187). Kind of experiment: Inhibition of BTK assessed as residual activity at 10 uM relative to control.
Experiment [14] concerns the target Aurora kinase C (Homo sapiens) (UniProt Q9UQB9). Kind of experiment: Inhibition of AURKC assessed as residual activity at 10 uM relative to control.
Experiment [15] deals with Protein kinase C eta type (Homo sapiens) (UniProt P24723). Kind of experiment: Inhibition of PRKCH assessed as residual activity at 10 uM relative to control.
The target of experiment [16] is T1, Mitogen-activated protein kinase kinase kinase 7 (Homo sapiens) (UniProt O43318).
T1 sequence (whole entry): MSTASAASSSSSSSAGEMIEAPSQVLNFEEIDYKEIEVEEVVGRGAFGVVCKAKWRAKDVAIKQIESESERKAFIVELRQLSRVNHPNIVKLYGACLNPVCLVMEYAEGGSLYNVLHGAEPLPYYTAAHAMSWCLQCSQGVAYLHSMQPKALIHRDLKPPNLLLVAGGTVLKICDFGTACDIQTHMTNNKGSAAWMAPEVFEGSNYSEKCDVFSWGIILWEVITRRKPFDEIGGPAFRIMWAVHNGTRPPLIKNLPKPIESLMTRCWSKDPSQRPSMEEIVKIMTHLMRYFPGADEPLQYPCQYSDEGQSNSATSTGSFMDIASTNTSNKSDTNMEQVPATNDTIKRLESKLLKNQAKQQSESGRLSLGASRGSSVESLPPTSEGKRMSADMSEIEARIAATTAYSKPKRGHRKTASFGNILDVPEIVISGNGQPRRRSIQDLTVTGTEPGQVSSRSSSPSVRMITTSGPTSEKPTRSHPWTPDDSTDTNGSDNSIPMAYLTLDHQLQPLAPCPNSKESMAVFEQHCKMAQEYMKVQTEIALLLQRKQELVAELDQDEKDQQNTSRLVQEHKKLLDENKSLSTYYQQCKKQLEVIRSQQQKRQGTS
Put plainly: Inhibition of TAK1 assessed as residual activity at 10 uM.

Experiment [17] concerns the target Serine/threonine-protein kinase pim-1 (Homo sapiens) (UniProt P11309). Put plainly: Inhibition of PIM1 assessed as residual activity at 10 uM.
The test system of experiment [18] is Receptor-type tyrosine-protein kinase FLT3 (Homo sapiens), P36888 [N841I]. Put plainly: Inhibition of FLT3 N841I mutant assessed as residual activity at 10 uM relative to control.
The nature of experiment [19]: Inhibition of FLT3 ITD mutant assessed as residual activity at 10 uM relative to control.
Experiment [20] has as its target Tyrosine-protein kinase CSK (Homo sapiens) (UniProt P41240). Kind of experiment: Inhibition of CSK assessed as residual activity at 10 uM. A digest of the protocol:
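Standard radioactivity-based enzymatic kinase assays on a 131-kinase panel run by the Dundee profiling service; residual kinase activity recorded.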

Experiment [21] addresses Ephrin type-B receptor 6 (Homo sapiens) (UniProt O15197). Kind of experiment: Inhibition of EPHB6 assessed as residual activity at 10 uM relative to control. A digest of the protocol: as §1
In experiment [22] the target is Leucine-rich repeat serine/threonine-protein kinase 2 (Mus musculus) (UniProt Q5S006). Kind of experiment: Inhibition of LRRK2 in Swiss mouse 3T3 cells assessed as inhibition of Ser935 autophosphorylation after 90 mins by immunoblot method. The class given is cell-based. Particulars: NIH3T3. On the technique in general: Immunoblotting shows a protein as a band on a membrane.

Experiment [23] addresses Myosin light chain kinase family member 4 (Homo sapiens) (UniProt Q86YV6). Put plainly: Inhibition of MYLK4 assessed as residual activity at 10 uM relative to control.

Sequence of Casein kinase I isoform gamma-3 (Homo sapiens) (Q9Y6M4 whole entry, looked up, canonical isoform): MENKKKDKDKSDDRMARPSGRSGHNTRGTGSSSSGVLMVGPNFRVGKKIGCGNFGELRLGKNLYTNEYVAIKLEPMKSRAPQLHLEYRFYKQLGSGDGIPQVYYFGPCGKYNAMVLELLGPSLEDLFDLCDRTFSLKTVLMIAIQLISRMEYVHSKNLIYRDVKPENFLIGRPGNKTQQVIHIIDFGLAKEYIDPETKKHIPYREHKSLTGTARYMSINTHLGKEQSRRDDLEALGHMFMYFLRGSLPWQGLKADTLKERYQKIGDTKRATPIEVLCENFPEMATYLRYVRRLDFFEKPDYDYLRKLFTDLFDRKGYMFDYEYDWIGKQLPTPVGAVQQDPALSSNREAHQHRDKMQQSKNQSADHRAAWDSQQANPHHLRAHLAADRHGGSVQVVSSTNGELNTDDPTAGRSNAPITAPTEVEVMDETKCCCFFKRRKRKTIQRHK
Sequence of Serine/threonine-protein kinase pim-1 (Homo sapiens) (P11309 whole entry, looked up): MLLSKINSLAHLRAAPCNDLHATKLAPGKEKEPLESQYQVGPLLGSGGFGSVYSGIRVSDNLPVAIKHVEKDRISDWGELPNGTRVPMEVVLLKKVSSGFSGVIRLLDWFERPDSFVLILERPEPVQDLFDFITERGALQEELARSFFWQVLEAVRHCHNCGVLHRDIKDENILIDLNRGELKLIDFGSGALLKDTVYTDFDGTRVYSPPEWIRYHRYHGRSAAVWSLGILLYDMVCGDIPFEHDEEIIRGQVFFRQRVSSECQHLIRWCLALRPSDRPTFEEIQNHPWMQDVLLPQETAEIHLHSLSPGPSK
Sequence of MAP kinase-activated protein kinase 2 (Homo sapiens) (P49137 whole entry, looked up): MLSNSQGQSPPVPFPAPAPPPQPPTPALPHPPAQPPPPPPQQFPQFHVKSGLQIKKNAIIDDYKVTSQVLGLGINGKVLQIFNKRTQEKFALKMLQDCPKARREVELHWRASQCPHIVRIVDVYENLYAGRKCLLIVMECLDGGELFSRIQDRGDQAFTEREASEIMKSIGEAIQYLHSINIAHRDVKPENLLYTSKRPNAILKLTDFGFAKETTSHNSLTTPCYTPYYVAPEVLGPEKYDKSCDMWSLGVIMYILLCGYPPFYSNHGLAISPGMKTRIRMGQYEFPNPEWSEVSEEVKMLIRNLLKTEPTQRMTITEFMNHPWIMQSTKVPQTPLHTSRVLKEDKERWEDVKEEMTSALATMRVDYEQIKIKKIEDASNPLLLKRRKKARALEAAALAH
Sequence of Serine/threonine-protein kinase TBK1 (Homo sapiens) (Q9UHD2 whole entry, canonical isoform): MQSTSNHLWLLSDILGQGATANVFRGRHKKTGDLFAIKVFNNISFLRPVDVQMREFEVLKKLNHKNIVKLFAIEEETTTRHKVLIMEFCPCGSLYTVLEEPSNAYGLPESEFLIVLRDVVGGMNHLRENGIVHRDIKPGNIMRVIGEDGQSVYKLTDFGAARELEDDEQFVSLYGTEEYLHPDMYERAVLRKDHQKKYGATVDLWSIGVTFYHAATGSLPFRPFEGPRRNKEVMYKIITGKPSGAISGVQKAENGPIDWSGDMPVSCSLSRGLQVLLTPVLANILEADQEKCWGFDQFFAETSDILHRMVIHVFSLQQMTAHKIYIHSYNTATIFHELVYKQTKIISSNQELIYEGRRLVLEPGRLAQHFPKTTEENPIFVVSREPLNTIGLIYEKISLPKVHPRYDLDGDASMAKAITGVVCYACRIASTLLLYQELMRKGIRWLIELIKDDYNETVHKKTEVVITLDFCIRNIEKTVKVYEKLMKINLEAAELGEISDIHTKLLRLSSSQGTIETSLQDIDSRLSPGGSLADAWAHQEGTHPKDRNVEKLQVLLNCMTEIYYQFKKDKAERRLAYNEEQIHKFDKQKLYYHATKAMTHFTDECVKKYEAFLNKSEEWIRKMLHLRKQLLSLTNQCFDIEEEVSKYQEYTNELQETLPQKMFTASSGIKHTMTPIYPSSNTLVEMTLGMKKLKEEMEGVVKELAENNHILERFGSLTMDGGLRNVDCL
Sequence of Leucine-rich repeat serine/threonine-protein kinase 2 (Mus musculus) (Q5S006 whole entry): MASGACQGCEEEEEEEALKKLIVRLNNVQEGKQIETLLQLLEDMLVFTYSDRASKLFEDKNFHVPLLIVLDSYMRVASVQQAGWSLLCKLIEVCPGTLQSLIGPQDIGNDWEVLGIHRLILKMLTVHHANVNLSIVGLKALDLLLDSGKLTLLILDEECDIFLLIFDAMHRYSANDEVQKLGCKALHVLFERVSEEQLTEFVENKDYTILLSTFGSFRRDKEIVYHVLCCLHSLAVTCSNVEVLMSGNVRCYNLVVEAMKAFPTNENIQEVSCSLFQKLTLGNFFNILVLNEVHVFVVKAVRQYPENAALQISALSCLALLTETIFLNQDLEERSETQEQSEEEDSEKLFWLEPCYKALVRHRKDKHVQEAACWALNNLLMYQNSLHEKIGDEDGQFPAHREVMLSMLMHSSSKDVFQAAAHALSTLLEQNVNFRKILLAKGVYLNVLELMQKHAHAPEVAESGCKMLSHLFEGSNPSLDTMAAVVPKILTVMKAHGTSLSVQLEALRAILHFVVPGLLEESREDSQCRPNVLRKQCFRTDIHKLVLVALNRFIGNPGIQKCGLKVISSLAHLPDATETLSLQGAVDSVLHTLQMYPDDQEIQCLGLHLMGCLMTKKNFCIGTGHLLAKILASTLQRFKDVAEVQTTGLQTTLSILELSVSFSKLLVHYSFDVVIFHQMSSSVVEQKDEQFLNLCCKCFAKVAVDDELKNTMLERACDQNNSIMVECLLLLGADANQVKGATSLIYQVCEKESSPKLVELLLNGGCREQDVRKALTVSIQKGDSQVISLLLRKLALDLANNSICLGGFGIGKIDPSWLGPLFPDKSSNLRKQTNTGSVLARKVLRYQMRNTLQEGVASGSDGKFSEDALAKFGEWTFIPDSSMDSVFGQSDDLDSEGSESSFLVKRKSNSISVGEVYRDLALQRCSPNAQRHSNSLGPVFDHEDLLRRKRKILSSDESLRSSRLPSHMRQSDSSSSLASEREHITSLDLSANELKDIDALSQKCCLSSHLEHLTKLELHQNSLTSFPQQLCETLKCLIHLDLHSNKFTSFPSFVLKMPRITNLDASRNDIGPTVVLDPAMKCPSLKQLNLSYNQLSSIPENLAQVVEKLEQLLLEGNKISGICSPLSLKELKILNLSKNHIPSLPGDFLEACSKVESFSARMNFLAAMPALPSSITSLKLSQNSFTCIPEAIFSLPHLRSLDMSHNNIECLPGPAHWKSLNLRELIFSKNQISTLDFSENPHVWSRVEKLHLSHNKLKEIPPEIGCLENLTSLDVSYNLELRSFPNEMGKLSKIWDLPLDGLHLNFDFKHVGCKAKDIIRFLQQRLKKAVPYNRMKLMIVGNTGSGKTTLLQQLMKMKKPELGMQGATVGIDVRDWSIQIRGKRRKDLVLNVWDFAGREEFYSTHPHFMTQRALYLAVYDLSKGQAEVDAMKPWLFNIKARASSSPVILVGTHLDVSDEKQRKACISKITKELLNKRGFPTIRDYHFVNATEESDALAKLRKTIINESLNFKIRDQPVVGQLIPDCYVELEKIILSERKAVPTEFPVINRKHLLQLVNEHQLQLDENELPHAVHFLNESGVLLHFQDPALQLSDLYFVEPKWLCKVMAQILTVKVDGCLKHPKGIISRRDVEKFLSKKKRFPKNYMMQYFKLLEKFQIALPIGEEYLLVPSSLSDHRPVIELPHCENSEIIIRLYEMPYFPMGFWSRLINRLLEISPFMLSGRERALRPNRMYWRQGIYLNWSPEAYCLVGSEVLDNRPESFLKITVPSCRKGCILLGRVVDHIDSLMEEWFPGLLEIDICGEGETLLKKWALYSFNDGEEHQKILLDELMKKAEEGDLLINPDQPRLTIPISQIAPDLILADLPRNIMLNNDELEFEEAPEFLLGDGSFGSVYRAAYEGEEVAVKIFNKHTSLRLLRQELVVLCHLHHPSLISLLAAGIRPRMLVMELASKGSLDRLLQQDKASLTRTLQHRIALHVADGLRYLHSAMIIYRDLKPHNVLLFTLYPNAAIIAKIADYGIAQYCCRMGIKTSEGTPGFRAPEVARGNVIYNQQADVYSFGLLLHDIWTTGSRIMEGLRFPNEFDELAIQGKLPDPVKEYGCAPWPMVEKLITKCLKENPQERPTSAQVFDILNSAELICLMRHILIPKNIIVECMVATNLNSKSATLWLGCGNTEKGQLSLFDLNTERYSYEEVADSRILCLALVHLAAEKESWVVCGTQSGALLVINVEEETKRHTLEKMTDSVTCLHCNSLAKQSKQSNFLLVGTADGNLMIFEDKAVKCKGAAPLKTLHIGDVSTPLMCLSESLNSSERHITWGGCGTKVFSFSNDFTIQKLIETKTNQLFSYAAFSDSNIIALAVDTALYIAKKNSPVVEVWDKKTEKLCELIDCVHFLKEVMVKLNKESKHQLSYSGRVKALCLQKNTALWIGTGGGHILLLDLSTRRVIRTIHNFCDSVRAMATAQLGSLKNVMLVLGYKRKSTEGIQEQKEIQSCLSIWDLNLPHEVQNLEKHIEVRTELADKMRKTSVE
Sequence of MAP kinase-activated protein kinase 5 (Homo sapiens) (Q8IW41 whole entry): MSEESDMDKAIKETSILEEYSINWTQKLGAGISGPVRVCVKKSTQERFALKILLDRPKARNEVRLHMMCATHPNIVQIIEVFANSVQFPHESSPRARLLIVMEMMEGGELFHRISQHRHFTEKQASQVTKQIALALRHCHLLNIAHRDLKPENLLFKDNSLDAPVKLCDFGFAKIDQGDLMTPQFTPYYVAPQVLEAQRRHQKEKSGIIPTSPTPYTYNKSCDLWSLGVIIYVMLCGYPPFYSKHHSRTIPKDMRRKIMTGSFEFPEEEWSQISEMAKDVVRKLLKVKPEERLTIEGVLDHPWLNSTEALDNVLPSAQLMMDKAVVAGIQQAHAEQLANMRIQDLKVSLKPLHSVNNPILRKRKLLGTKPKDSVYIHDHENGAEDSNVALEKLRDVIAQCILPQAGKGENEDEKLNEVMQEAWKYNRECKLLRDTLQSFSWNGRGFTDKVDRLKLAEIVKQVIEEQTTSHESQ

For `O=C(Nc1cccnc1)c1cc(-c2ccnc(F)c2)ccc1OCc1ccccc1`, the Activity came out at 79% in [1]; 68% in [2]; 26% in experiment [3]; 60% in experiment [4]; 58% in [5]; 109% in [6]. Further, the Activity was 79% in experiment [7]; 26% in [8]; 103% in experiment [9]; 74% in experiment [10]; 60% in experiment [11]; 21% in experiment [12]. The Activity was 64% in experiment [13]; 75% in experiment [14]; 59% in experiment [15]; 101% in [16]; 109% in experiment [17]; 30% in experiment [18]. Besides, the Activity in experiment [19] was 16%; in experiment [20] it was 114%; in [21], 61%; in [23] it was 80%. The inhibition entry in [22] was “Dose-dependent effect”.

The values are drawn from ChEMBL document CHEMBL2203081 (Bioorg Med Chem Lett, 2012).
